Compounds with a hit are over-represented: about 2.1% of the library has one in this group of screens.
CXCR6 block: CXCR6 (human) receptor inhibition; O00574; CHO-K1 PathHunter CXCR6 beta-arrestin, luminescence; 360,000 tested, 0.36% active; inhibition, % at 20 µM; AID 602244; in the data active means inhibition above about 34%, passing the limit was not always enough;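 further: antagonist mode with CXCL16 agonist at 10 nM final; 0% = 10 nM CXCL16 with DMSO and 100% = unstimulated wells without agonist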
APJ ag: agonists of human APJ apelin receptor; P35414; CHO-K1 APJ PathHunter beta-arrestin, luminescence; 0% DMSO wells, 100% apelin; activation, % at 20 µM; 330,000 tested, 0.11% active;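 active means activation more than six SD over the plate average, tested at 20 µM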;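 further: 0% = DMSO alone and 100% = apelin-13 at 10 nM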
Target sequence (P35414 whole entry, looked up): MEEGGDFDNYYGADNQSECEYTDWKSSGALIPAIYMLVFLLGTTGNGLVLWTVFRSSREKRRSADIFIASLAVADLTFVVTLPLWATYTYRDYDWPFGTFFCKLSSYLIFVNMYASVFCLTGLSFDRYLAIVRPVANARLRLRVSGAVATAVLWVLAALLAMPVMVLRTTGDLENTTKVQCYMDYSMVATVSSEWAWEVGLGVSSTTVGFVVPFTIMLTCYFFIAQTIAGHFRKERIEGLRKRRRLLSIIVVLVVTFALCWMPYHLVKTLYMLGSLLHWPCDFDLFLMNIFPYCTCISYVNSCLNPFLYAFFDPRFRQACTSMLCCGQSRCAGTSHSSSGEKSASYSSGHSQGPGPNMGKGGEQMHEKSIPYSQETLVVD
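Test system – PathHunter CHO-K1 APJ (AGTRL-1) beta-arrestin reporter cells · Input – 1000 cells/well · Compound – single test compound dose, 20 µM final, 1% DMSO · Times – compound stimulation 90 min at 25 °C, detection 60 min · Technique – beta-gal luminescence · Read-out basis – APJ–arrestin association signal · Control set – negative DMSO alone, positive Apelin-13 at 10 nM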
APJ antag: blocks the human apelin receptor APJ; P35414; CHO-K1 APJ beta-arrestin complementation, luminescence; inhibition, % at 20 µM; 330,000 tested, 0.32% active;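 active means inhibition above about 40% at 20 µM, limit read from the data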;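 further: cells challenged with 10 nM apelin-13 agonist together with compound; plate controls were apelin-13 plus DMSO wells for no effect and DMSO wells lacking apelin-13 for full effect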
m5-HT2A agonist: mouse HTR2A agonism via beta-arrestin recruitment; CHO-K1 mHTR2A beta-arrestin complementation, luminescence; percent of 30 µM serotonin response; activation, % at 7.6 µM; 360,000 tested, 0.66% active;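 active means activation above a run cutoff, the mean activation of all tested compounds plus 3 SD, cut at about 14% in these data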;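 further: 0% = plate median of compound wells and 100% = 30 µM serotonin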
EBI2 antag: EBI2 (human) antagonism; P32249; EBI2 beta-arrestin recruitment, luminescence, 7a,25-OHC stimulated; inhibition, % at 5 µM; 360,000 tested, 0.81% active; in the data active means inhibition above about 38%;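 further: enzyme fragment complementation signal reports receptor beta-arrestin coupling in cells; 0% = agonist plus DMSO wells and 100% = wells without agonist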
CCR6 antagonist: antagonists of human CCR6 receptor | CHO-K1 CCR6 PathHunter beta-arrestin, luminescence, CCL20-stimulated | 340,000 tested, 0.49% active | inhibition, % at 20 µM | P51684;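 active means compounds whose inhibition of the agonist-driven luminescence signal at 20 µM reaches about 50%, limit read from the data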;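 further: cells stimulated with CCL20 at 14 nM final; plate controls were DMSO with CCL20 for no effect and DMSO without agonist for full effect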
EBI2 antag conf: EBI2 (human) antagonism, single concentration confirmation | shares compounds with EBI2 antag | 2,400 tested, 29% active | inhibition, % at 5 µM | AID 651997 | EBI2 beta-arrestin luminescence, 7a,25-OHC antagonism;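 active means inhibition of at least 50%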
EBI2 agonist: EBI2 agonism counter-screen; shares compounds with EBI2 antag; EBI2-expressing cells, agonist mode, luminescence, 60 min; 0% vehicle, 100% 7α,25-dihydroxycholesterol control; activation, % at 5 µM; 2,400 tested, under 10 active; AID 652000;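 active means activation of at least 50%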
bGal cs: inhibits E. coli beta-galactosidase, counter-screen for EBI2 antagonists. shares compounds with EBI2 antag. purified beta-galactosidase, luminescent Galacton Star, 15 min. inhibition, % at 5 µM. 2,400 tested, 1% active. AID 652176;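 active means replicate-average signal at least 3 plate SD below neutral wells, shown as high inhibition, flagging enzyme-inhibiting false positives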;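 further: 0% = DMSO wells with enzyme and 100% = wells lacking enzyme; higher means stronger loss of beta-gal luminescence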
* marks the source's active call; other numbers are inactive results; . = no result given.

SMILES	CXCR6 block	APJ ag	APJ antag	m5-HT2A agonist	EBI2 antag	CCR6 antagonist	EBI2 antag conf	EBI2 agonist	bGal cs
COc1ccc(C2=Nc3ccccc3NC(=O)C2N(Cc2ccccc2)C(=O)C2=NNC(=O)CC2)cc1 (configuration not stated)	11	.	.	7	-2	.	.	.	.
Cc1nc(Cc2nnc(SC(C)C(=O)Nc3cccc(C#N)c3)o2)cs1 (configuration not stated)	0	-5	6	3	-11	1	.	.	.
Cc1ccc(C)c(S(=O)(=O)N2CCN(C(=O)c3cnccn3)CC2)c1	4	-2	13	1	4	-3	.	.	.
O=C(O)CC(c1ccc(F)cc1F)N1Cc2ccccc2C1=O (configuration not stated)	4	-2	6	3	3	-3	.	.	.
O=C(c1ccc(Br)cc1)N1CCN(S(=O)(=O)c2ccccc2)CC1	0	0	-3	-2	47*	20	39	0	-12
Cc1cccc2c(C(=O)N3CCN(c4ccccc4)CC3)cc(-c3ccncc3)nc12	0	-2	2	-5	47*	4	28	0	-2
O=C1C[C@H]2CCCCC(=O)N3CC[C@@H](C1)[C@@H]23	-2	.	.	0	-1	5	.	.	.
COc1cc(NC(=O)c2cc(S(=O)(=O)N3CCCCC3)c[nH]2)cc(OC)c1	-1	-1	-55	-1	-4	-5	.	.	.
CS(=O)(=O)c1ccc(C(=O)OCC(=O)N2CCOCC2)cc1[N+](=O)[O-]	-11	.	.	5	-1	.	.	.	.
O=C(CN1C(=O)c2ccccc2C1=O)NCC(=O)OCC(=O)c1ccc(Br)cc1	3	-5	28	1	-3	0	.	.	.
O=C(/C=C/c1ccc(Cl)cc1Cl)N1CCN(c2ccc([N+](=O)[O-])c(N3CCOCC3)c2)CC1	4	-4	-7	0	61*	18	15	1	7
CC(=O)Nc1cccc(-c2cc(NC=O)c3ncc(-c4cccc(C(C)=O)c4)n3c2)c1	1	.	.	11	54*	.	14	-1	-12
O=C(COc1ccc(Cl)cc1)N1CCN(C(=O)c2cccs2)CC1	10	-1	-7	14	80*	9	49	0	7
COc1ccc(-c2nc3ccc(Br)cn3c2Cc2ccsc2)cc1OC	-2	.	.	2	-10	.	.	.	.
CSc1ccccc1NC(=O)c1cc(-c2cccnc2)nc2ccc(Br)cc12	8	2	5	-1	41*	4	16	-1	-7
CCc1nnc(NS(=O)(=O)c2ccc(NS(=O)(=O)c3ccccc3[N+](=O)[O-])cc2)s1	-30	-2	3	4	0	-2	.	.	.
Cc1cccc(Nc2nc(N3CCCC3)nc(N3CCCC3)n2)c1	-8	-4	12	0	42*	-7	7	-1	-9
CN(C(=O)COC(=O)C1CCN(S(=O)(=O)c2ccc3c(c2)OCCO3)CC1)C1CCS(=O)(=O)C1 (configuration not stated)	-4	-3	-2	4	-23	1	.	.	.
c1ccc(-c2csc(N3CCCCCC3)n2)cc1	2	-3	20	-4	17	31	.	.	.
COc1ccc(C(=O)C2CCN(C(=O)c3ccc(OC)cc3)CC2)cc1	-2	-1	2	0	58*	11	34	0	-17
CCOc1ccc(NC(=O)COc2ccc(C(=O)NCCc3ccccc3)cc2)cc1	2	-3	8	-2	-17	21	.	.	.
Cn1ccnc1C(=O)c1cc(SCC(=O)NCc2ccccc2)nc2ccccc12	-6	-3	-14	3	44*	4	-7	1	3
O=C(NCCN1CCN(C(=O)c2ccc(Br)cc2)CC1)c1ccc(Br)cc1	-8	3	15	-9	44*	-2	22	-1	-6
Cc1ccc(S(=O)(=O)Nc2ccccc2-c2ccccc2NS(=O)(=O)c2ccc(C)cc2)cc1	-13	0	-2	-5	4	-18	.	.	.
Cc1cccc(S(=O)(=O)c2c(N)n(/N=C/c3cccnc3)c3nc4ccccc4nc23)c1	3	5	-3	7	39	-1	.	.	.
SMILES	CXCR6 block	APJ ag	APJ antag	m5-HT2A agonist	EBI2 antag	CCR6 antagonist	EBI2 antag conf	EBI2 agonist	bGal cs
COc1ccc([C@H]2CC(=O)C=C(c3ccc4cc[nH]c4c3)C2)cc1	-3	-1	6	3	49*	18	36	0	6
CC(C)(C)NC(=O)C1c2ccccc2OCC(=O)N1Cc1ccccn1 (configuration not stated)	-4	.	.	3	1	.	.	.	.
CCOC(=O)N1CCN(S(=O)(=O)c2ccc(C(=O)NNc3nc4c(C)cc(C)cc4s3)cc2)CC1	-2	1	-13	-3	-7	5	.	.	.
COCC(=O)Nc1ccc2c(c1)[C@@H]1C[C@H](CC(=O)OC)O[C@H](CO)[C@@H]1O2	4	.	.	2	-3	.	.	.	.
FC(F)(F)c1cccc(Cn2cnc(NC(=S)NCCc3ccccc3)n2)c1	-4	-3	-21	1	54*	3	42	0	-17
COc1ccc(-c2noc(N3CCC(C(=O)NCc4ccc(Cl)cc4)CC3)n2)cc1	-6	-1	-3	0	47*	-10	14	-2	-15
O=C(Nc1ccc2c(c1)OCO2)N1CCN(S(=O)(=O)c2ccc(Cl)cc2)CC1	-9	-4	-2	0	48*	-7	27	-1	-13
COC1Cc2ccccc2N(C(N)=O)c2ccccc21 (configuration not stated)	1	-7	-17	9	-12	7	.	.	.
CC(C)c1ccc(NC(=S)Nc2ccc3cn[nH]c3c2)cc1	-8	1	-1	-1	50*	9	45	0	6
COc1ccccc1Nc1nc(N2CCCC2)nc(N2CCOCC2)n1	-5	-6	17	2	-7	12	.	.	.
Cc1ccnc(Cc2ccccc2)n1	0	-4	17	4	-1	6	.	.	.
COc1cc(/C=N/OCC(=O)NC23CC4CC(CC(C4)C2)C3)ccc1OCc1ccccc1	11	-2	-12	0	45*	34	27	0	9
Cc1csc2ncnc(N3CCN(C(=S)Nc4ccc(C(F)(F)F)cc4)CC3)c12	-6	2	2	-4	10	-4	.	.	.
Cc1cccc(S(=O)(=O)c2c(N)n(/N=C/c3ccco3)c3nc4ccccc4nc23)c1	5	1	-33	2	59*	7	68*	0	4
Cc1cc2c(c(=O)n1CC1CCCO1)C(c1ccc3c(c1)OCO3)C(C#N)=C(N)O2 (configuration not stated)	2	-3	7	0	-15	0	.	.	.

Compound activity: PubChem BioAssay, several laboratories
